Source: article PMC11865470 (Communications Biology, 2025)
Entries after “also recorded” stand apart in the source; their conditions may differ.

Columns and labels:
Assay type in all cases: cell-based
KV4.3 = molecular target: T1, KV4.3 (Rattus norvegicus, UniProt Q62897); experiment: whole-cell patch-clamp, off-target channel, 10 μM compound
T1 sequence (Q62897 1-611 isoform Q62897-3): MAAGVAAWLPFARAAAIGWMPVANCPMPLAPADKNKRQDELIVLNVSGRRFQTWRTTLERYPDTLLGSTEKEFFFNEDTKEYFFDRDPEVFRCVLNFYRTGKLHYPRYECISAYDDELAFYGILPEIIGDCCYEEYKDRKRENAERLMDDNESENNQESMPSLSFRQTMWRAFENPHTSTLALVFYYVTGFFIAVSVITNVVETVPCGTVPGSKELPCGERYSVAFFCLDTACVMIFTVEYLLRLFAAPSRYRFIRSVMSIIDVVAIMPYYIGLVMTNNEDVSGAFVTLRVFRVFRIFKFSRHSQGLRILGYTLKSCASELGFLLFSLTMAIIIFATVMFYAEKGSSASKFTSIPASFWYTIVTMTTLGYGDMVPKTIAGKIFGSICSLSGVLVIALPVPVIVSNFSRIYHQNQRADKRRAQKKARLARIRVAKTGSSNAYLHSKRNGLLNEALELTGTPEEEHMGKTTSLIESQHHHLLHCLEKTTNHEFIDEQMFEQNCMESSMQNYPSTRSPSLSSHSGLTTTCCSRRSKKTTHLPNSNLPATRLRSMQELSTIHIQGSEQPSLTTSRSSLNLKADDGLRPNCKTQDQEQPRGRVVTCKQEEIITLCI
In short: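 KV channels in transiently transfected HEK293T cells, whole-cell. Pipette (mM): 140 KCl, 2.5 MgCl2, 11 EGTA, 10 HEPES, pH 7.4. Bath (mM): 145 NaCl, 2.8 KCl, 2 CaCl2, 1 MgCl2, 10 glucose, 10 HEPES, pH 7.4. 0.1% DMSO bath applied, then 10 μM test compound. DMSO vs compound inhibition ratio compared by unpaired t-test, n = 5.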

HV1 = molecular target: T2, HV1 (Homo sapiens, UniProt Q96D96); experiment: whole-cell patch-clamp, off-target channel, 10 μM compound; conditions: vs 0.1% DMSO
T2 sequence (Q96D96 1-273): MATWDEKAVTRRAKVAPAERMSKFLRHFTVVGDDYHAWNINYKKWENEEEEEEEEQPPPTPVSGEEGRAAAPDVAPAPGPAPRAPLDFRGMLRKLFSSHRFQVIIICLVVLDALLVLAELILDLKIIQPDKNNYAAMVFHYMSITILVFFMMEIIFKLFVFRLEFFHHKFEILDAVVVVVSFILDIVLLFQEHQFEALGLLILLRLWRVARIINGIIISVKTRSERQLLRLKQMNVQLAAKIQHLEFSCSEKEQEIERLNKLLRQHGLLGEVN
In short: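 HV1 in transfected HEK293T cells, whole-cell. Pipette (mM): 120 CsCl, 100 MES, pH 5.5. Bath (mM): 150 NaCl, 5 KCl, 1 MgCl2, 2 CaCl2, 10 glucose, 100 HEPES, pH 7.2. Bath with 0.1% DMSO applied before 10 μM test compound. Inhibition ratios compared by unpaired t-test, n = 5.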

Kir1.1 = molecular target: T3, Kir1.1 (Homo sapiens, UniProt P48048); experiment: whole-cell patch-clamp, off-target channel, 10 μM compound; conditions: vs 0.1% DMSO
T3 sequence (P48048 1-391): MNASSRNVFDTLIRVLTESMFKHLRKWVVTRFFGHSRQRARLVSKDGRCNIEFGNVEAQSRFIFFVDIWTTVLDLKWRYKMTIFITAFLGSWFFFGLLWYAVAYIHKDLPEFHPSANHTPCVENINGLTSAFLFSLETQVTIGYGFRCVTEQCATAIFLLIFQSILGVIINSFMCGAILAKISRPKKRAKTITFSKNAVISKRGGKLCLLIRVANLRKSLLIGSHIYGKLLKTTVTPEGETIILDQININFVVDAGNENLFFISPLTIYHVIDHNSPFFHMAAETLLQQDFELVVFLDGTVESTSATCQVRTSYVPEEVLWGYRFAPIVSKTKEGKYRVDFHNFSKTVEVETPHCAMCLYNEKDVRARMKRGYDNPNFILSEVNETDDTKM
In short: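 Kir channels in transfected HEK293T cells, whole-cell. Pipette (mM): 135 KCl, 2 MgCl2, 10 HEPES, 1 EGTA, 4 Na2-ATP, pH 7.3. Bath (mM): 135 NaCl, 5 KCl, 1.5 CaCl2, 1 MgCl2, 10 HEPES, 10 glucose, pH 7.4. 0.1% DMSO bath applied before 10 μM test compound. Inhibition ratios compared by unpaired t-test, n = 5.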

[1] = molecular target: T4, mOtop1 channels co-expressed in HEK293 cells (Mus musculus, UniProt Q80VM9); experiment: live cell intracellular pH imaging; conditions: 10 μM; for effect on intracellular pH changes mediated by mOtop1, acidification: extracellular pH 6.0/5.0; for effect on intracellular pH changes mediated by mOtop1, alkalinization: extracellular pH 8.5
T4 sequence (Q80VM9 1-600): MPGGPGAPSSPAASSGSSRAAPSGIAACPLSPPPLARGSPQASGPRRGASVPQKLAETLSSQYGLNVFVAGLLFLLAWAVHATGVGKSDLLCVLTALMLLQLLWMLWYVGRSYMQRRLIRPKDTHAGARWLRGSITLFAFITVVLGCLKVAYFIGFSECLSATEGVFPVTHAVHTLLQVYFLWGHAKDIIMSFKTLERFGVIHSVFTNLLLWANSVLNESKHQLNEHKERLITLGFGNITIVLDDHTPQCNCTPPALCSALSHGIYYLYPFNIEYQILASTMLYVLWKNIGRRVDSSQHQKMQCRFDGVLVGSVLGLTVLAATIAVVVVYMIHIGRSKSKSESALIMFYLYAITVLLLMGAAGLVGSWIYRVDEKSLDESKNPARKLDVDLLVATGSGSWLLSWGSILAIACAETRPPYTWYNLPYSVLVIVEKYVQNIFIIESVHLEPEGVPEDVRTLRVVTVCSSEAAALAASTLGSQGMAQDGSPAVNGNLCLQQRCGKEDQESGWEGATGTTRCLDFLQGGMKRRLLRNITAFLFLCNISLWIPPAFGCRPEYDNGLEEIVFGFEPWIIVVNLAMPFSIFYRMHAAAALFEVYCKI
In short: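 HEK293 cells were electroporated (180 V, 25 ms) with pHmScarlet-mTurquise2, with or without mOtop1, and imaged 24 h later. Cells sat in pH 7.4 solution (mM: 140 KCl, 10 NaCl, 1 MgCl2, 20 HEPES), then were shifted to pH 8.5 (Tris), 6.0 (MES) or 5.0 (HomoPIPES). Test compound was 10 μM in the stimulus solution, with acetic acid pH 5.0 as positive control. FpHmScarlet/FmTurquise2 ratio read every 2 s.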

NaV1.4 = NaV1.4 (Homo sapiens, UniProt P35499); experiment: whole-cell patch-clamp, off-target channel, 10 μM compound; conditions: for sensitivity of channel to compound: vs 0.1% DMSO
In short: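 NaV channels, transiently transfected HEK293T cells, whole-cell, 16–24 h after seeding. Pipette (mM): 140 CsF, 1 EGTA, 10 NaCl, 10 HEPES, pH 7.4. Bath (mM): 140 NaCl, 5 KCl, 2 CaCl2, 1 MgCl2, 10 glucose, 10 HEPES, pH 7.4. Bath with 0.1% DMSO applied before 10 μM test compound. Inhibition ratios compared by unpaired t-test, n = 5.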

NaV1.4, sequence (P35499 whole entry): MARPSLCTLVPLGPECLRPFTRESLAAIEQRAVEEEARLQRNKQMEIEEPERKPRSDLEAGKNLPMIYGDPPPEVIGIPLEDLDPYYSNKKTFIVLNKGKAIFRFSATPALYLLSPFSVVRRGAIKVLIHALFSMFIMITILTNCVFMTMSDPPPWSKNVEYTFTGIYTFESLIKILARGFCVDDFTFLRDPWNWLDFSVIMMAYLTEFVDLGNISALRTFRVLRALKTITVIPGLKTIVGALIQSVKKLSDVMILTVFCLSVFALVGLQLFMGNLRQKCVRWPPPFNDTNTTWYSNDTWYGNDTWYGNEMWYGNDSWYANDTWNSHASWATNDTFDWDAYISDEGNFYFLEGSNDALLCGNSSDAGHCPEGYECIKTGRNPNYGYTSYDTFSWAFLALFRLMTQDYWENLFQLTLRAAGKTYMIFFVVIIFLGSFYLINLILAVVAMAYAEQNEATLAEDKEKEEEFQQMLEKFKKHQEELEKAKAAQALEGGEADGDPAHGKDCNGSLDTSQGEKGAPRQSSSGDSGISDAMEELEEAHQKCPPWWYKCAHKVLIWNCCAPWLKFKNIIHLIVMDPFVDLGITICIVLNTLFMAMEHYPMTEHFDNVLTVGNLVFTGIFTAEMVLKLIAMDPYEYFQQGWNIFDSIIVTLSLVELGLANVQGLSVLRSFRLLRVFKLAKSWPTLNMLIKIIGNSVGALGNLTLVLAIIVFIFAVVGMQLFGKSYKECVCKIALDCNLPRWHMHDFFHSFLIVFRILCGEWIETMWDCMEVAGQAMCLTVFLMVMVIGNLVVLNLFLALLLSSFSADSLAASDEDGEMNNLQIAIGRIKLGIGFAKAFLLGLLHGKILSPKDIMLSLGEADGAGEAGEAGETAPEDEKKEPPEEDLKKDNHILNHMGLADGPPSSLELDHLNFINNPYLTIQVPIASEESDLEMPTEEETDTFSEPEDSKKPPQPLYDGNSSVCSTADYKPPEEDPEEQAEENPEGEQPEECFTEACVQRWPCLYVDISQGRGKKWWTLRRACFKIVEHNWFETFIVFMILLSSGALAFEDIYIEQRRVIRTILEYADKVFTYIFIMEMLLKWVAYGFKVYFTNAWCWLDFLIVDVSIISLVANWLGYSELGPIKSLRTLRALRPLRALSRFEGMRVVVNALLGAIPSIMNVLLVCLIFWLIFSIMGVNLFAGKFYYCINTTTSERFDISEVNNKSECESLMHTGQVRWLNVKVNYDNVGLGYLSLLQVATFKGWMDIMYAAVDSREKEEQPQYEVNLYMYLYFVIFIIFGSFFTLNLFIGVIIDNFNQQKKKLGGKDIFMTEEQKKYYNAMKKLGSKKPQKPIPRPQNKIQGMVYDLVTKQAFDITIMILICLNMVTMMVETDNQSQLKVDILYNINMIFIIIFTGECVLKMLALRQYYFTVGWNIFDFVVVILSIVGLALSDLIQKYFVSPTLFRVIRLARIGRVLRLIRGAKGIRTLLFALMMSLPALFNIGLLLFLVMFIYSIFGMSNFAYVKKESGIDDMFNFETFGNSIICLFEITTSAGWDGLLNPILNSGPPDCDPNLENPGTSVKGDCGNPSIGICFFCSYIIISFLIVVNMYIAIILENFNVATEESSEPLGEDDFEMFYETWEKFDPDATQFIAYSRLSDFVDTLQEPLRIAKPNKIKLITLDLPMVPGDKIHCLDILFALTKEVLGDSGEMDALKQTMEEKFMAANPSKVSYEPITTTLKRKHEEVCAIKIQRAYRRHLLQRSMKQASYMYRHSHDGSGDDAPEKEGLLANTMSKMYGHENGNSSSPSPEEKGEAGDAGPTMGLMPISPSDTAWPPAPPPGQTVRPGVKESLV

SMILES	sensitivity of channel to compound (KV4.3; vs 0.1% DMSO)	sensitivity of channel to compound (HV1)	sensitivity of channel to compound (Kir1.1)	effect on intracellular pH changes mediated by mOtop1, acidification [1]	effect on intracellular pH changes mediated by mOtop1, alkalinization [1]	sensitivity of channel to compound (NaV1.4)	inhibition ratio (KV4.3) [%]	inhibition ratio (NaV1.4) [%]
Cc1cc(NC(=O)c2ccc(Br)o2)ccc1NC(=O)c1ccco1 [B2FAMP, 5-Bromo-N-[4-(2-furoylamino)-3-methylphenyl]-2-furamide]	completely resistant	completely resistant	completely resistant	increases intracellular pH changes	no effect	completely resistant	–	–
CC(C)c1noc2ncc(C(=O)c3ccccc3O)cc12 [HIMOP, (2-hydroxyphenyl)-(3-propan-2-yl-5-isoxazolo[5,4-b]pyridinyl)methanone]	–	completely resistant	completely resistant	increases intracellular pH changes	small but statistically significant increase in pHi; also recorded: increases intracellular pH changes; also recorded: slightly but significantly enhance	completely resistant	12.9	–
Cc1ccc(C(=O)Nc2ccc3ccccc3c2)o1 [MFaN, 5-methyl-N-2-naphthyl-2-furamide]	–	completely resistant	completely resistant	increases intracellular pH changes	no effect	–	7.0	7.0
